From ChEMBL document CHEMBL4732199, “Potent and orally bioavailable CDK8 inhibitors: Design, synthesis, structure-activity relationship analysis and biological evaluation” (Eur J Med Chem, 2021) come the findings set out here.

The target in data set [1] is CDK6/cyclin D3 (Homo sapiens) (UniProt P30281+Q00534). Nature of the data set: Inhibition of CDK6/cyclin-D3 (unknown origin) at 1 uM. The format is protein-complex assay. An outline of the steps: (§1)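 Residual activity of each kinase with compound at 1 µM, measured in a contracted radioisotope-based kinase profiling assay and expressed as % kinase activity remaining.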

Data set [2] addresses Cyclin-dependent kinase 5/CDK5 activator 1 (Homo sapiens) (UniProt Q00535+Q15078). Nature of the data set: Inhibition of CDK5/p35 (unknown origin) at 1 uM. The format is protein-complex assay. A digest of the protocol: as §1
Data set [3] is described as follows: Half life in BALB/c mouse at 10 mg/kg, po measured up to 24 hrs by LC-MS/MS analysis. The settings on record: in vivo.
For data set [4], the target named is Cyclin-Y/Cyclin-dependent kinase 16 (Homo sapiens) (UniProt Q00536+Q8ND76). Nature of the data set: Inhibition of CDK16/Cyclin Y (unknown origin) at 1 uM. The format is protein-complex assay. A digest of the protocol:
as §1

Data set [5] deals with Cyclin-dependent kinase 14/Cyclin-Y (Homo sapiens) (UniProt O94921+Q8ND76). Nature of the data set: Inhibition of CDK14/Cyclin Y (unknown origin) at 1 uM. The format is protein-complex assay. A digest of the protocol:
as §1

Data set [6] addresses CDK17/Cyclin-Y (Homo sapiens) (UniProt Q00537+Q8ND76). As to the kind of experiment: Inhibition of CDK17/Cyclin Y (unknown origin) at 1 uM. The format is protein-complex assay. An outline of the steps:
as §1

Data set [7] can be described thus: Toxicity in BALB/c mouse assessed as disordered chondrocyte columns at 70 mg/kg, po administered once daily for 7 days and measured on day 15. The format is organism-based. The conditions noted are these: in vivo, 168 h, time 7 day.
For data set [8], the system named is Glycogen synthase kinase-3 beta (Homo sapiens), P49841 [UNDEFINED MUTATION]. As to the kind of experiment: Inhibition of human GSKbeta H350L mutant (2 to 3nd residues) at 1 uM using YRRAAVPPSPSLSRHSSPHQS(p) EDEEE as substrate incubated for 40 mins in presence of [gamma-33P]-ATP by scintillation counting method relative to control. A digest of the protocol:
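Single-point screen of residual kinase activity (%) at 1 µM compound. Run as a contract radiometric [γ-33P]-ATP kinase assay, either the KinaseProfiler service or the HotSpot assay. ATP was set at the experimentally determined Km(ATP) of each kinase.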

Data set [9] can be described thus: Clearance in BALB/c mouse at 2 mg/kg, iv measured up to 24 hrs by LC-MS/MS analysis. The conditions noted are these: in vivo.
The nature of data set [10]: Toxicity in BALB/c mouse assessed as increase in body weight at 70 mg/kg, po administered once daily for 7 days and measured on day 15 relative to control. Type of data set: organism-based. The settings on record: in vivo, 168 h, time 7 day.
A short description of data set [11]: Half life in BALB/c mouse at 2 mg/kg, iv measured up to 24 hrs by LC-MS/MS analysis. The settings on record: in vivo.
Data set [12] has as its target Cyclin-dependent kinase 1/cyclin B1 (Homo sapiens, UniProt P06493). As to the kind of experiment: Inhibition of CDK1/cyclin-B (unknown origin). The format is protein-complex assay. A digest of the protocol: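 IC50 measured in a contracted radiometric kinase assay with ATP at the experimentally determined Km(ATP) of each kinase. Apparent Ki was derived by Cheng-Prusoff: Ki = IC50/(1+[ATP]/Km(ATP)).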

A short description of data set [13]: Oral bioavailability in BALB/c mouse at 10 mg/kg measured up to 24 hrs by LC-MS/MS analysis. The settings on record: in vivo.
The target in data set [14] is CDK18/Cyclin Y (Homo sapiens) (UniProt Q07002+Q8ND76). As to the kind of experiment: Inhibition of CDK18/Cyclin Y (unknown origin) at 1 uM. Type of data set: protein-complex assay. An outline of the steps:
as §1

By inhibition is commonly meant how much of the control response was suppressed. A word on the half-life: it is the time needed for the level to fall by half in the phase considered. The clearance is the rate of elimination divided by the concentration. Lower therefore signals inefficient removal. What is called Ki is the dissociation constant of the complex between target and ligand, obtained from inhibition or displacement. High values mean lower affinity, low ones higher affinity. Usually bioavailability stands for the share of a dose that reaches the circulation, judged against a reference dose that is usually intravenous. Low readings indicate poor availability, high ones good availability.

Each structure is given as a SMILES string. Calls of active or inactive are those of the source.

Chain of Cyclin-dependent kinase 1/cyclin B1 (P06493 whole entry): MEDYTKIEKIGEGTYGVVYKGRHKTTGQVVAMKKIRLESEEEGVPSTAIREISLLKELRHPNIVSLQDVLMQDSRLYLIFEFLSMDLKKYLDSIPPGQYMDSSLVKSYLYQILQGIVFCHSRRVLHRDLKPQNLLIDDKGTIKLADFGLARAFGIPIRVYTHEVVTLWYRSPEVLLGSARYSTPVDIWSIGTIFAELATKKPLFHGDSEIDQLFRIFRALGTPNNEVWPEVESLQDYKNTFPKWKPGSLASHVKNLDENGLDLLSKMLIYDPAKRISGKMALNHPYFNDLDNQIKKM
Chain of Cyclin-dependent kinase 1/cyclin B1 (P14635 whole entry, further chain): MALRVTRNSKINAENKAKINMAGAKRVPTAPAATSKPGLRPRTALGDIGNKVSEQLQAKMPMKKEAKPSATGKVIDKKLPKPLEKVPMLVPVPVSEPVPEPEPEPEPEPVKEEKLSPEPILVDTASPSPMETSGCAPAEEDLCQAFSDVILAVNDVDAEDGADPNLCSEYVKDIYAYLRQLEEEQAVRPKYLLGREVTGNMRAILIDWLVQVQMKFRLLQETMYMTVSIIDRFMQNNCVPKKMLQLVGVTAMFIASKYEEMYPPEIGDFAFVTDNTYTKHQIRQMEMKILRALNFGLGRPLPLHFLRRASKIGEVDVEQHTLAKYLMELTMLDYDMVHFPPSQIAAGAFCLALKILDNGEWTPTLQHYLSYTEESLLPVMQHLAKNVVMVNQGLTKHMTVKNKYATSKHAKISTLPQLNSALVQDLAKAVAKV
Chain of Glycogen synthase kinase-3 beta (Homo sapiens), P49841 [UNDEFINED MUTATION] (P49841 whole entry, looked up, stated change not applied): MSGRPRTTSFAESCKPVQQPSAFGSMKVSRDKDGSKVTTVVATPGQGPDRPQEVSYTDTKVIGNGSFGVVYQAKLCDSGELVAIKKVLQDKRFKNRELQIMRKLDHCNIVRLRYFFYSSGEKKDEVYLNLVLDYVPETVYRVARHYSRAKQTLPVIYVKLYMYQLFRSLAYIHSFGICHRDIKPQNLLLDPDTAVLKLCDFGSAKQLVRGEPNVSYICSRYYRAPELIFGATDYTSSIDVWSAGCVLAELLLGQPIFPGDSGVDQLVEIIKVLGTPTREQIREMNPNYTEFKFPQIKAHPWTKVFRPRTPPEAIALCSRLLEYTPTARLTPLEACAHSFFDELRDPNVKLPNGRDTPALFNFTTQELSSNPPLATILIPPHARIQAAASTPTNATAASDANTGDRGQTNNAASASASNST
Chain of Cyclin-dependent kinase 5/CDK5 activator 1 (Homo sapiens) (Q00535 whole entry): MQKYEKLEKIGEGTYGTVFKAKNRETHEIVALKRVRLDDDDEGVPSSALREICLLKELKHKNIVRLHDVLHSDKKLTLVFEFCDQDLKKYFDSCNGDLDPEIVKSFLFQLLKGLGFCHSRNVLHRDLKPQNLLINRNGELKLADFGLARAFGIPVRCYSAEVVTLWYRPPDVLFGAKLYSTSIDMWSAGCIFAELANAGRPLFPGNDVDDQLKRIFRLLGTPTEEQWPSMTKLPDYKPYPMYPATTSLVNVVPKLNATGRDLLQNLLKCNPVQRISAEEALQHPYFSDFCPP
Chain of Cyclin-dependent kinase 5/CDK5 activator 1 (Homo sapiens) (Q15078 99-307 partner limits assumed): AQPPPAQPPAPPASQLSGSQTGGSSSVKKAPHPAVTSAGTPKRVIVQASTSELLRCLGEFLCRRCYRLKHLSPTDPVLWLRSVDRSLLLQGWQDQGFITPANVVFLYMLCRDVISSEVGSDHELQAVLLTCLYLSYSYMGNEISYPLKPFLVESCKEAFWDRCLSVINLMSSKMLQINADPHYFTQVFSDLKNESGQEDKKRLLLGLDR
Chain of CDK17/Cyclin-Y (Homo sapiens) (Q00537 whole entry): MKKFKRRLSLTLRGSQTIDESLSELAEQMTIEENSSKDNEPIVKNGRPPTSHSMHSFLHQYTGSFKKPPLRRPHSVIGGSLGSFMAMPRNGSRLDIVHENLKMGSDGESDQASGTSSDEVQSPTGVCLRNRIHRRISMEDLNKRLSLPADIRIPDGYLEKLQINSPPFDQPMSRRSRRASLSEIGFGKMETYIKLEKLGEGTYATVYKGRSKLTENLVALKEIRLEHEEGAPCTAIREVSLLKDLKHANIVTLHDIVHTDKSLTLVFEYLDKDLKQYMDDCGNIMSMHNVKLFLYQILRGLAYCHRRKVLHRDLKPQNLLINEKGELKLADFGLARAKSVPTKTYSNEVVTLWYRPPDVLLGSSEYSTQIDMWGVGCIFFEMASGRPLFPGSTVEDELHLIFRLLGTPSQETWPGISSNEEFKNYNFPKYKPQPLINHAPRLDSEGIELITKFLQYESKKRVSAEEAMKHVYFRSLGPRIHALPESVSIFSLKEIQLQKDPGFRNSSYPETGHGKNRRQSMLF
Chain of CDK17/Cyclin-Y (Homo sapiens) (Q8ND76 2-341 partner limits assumed): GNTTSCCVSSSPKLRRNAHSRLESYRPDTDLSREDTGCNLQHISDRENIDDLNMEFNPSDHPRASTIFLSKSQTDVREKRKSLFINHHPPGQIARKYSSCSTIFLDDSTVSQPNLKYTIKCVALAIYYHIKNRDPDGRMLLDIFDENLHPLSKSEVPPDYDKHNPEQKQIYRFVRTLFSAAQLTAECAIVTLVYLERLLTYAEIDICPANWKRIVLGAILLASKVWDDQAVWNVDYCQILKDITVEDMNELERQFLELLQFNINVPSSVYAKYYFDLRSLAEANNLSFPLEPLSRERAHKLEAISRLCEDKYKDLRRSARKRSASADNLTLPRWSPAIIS

As to `O=C1NCCC12CCN(c1c(Cl)cncc1-c1cc3ccccc3o1)CC2`, the inhibition result in data set [1], in data set [2], in [4], in [5], in [6] and in data set [14] was “inactive” throughout. The values for the half-life in [3] and in data set [11] were 66.6 min and 20.4 min, respectively. Further, the results for the Activity entry in [7] and in [10] were “Toxic” and 12%, respectively. Besides, the inhibition in data set [8] was greater than 50%. This compound also showed a clearance in data set [9] of 63 mL/min/kg. Further, affinity in [12] was put at a Ki of 1.89 µM. In addition, the bioavailability in [13] came to 33%.
